This is an account of results in ChEMBL document CHEMBL4385612, “Novel 15-Lipoxygenase-1 Inhibitor Protects Macrophages from Lipopolysaccharide-Induced Cytotoxicity” (J Med Chem, 2019).

In general, IC50 refers to the concentration needed to halve the response being measured. For orientation: inhibition means the percentage by which the read-out fell short of the control.

SMILES strings stand for the structures. Active and inactive are the calls of the source. The calls are words filed in the database; no cut-off is given here.

The target in series [1] is T1, Polyunsaturated fatty acid lipoxygenase ALOX15 (Homo sapiens, UniProt P16050).
T1 sequence (P16050 whole entry): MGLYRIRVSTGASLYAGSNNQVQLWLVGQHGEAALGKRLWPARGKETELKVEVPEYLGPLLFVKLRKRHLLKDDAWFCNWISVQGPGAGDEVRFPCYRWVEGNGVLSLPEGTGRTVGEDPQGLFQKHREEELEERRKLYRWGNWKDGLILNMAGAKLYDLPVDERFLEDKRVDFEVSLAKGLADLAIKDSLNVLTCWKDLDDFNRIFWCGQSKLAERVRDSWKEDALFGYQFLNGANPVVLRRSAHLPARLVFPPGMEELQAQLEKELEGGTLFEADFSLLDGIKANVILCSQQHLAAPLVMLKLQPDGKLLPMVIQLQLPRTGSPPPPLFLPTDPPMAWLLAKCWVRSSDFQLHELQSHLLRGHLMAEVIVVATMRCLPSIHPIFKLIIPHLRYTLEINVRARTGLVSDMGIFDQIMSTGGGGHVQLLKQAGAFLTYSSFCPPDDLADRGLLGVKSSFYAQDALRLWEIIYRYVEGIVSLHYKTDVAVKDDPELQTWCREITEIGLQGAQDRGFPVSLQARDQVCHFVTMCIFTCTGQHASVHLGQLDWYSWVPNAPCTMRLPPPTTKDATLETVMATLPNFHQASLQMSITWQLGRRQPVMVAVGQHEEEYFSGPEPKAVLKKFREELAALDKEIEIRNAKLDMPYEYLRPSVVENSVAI
As to the kind of experiment: Inhibition of human recombinant N-terminal His6-tagged 15-LOX1 expressed in Escherichia coli BL21(DE3) using linoleic acid as substrate preincubated for 10 mins followed by substrate addition by UV absorption analysis.

Series [2] has as its system RAW264.7. Put plainly: Inhibition of LPS/IFNgamma-stimulated lipid peroxidation in mouse RAW264.7 cells at 5 uM after 24 hrs by BODIPY 581/591 C11-staining based FACS assay. The class given is functional, cell-based. In a few lines:
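RAW 264.7 cells, 10 × 10^6 per well, incubated overnight. Then LPS/IFNγ (10 ng/mL each) for 24 h with or without inhibitor at 5 μM. Unstimulated cells served as control. Stained with BODIPY 581/591 C11 for 30 min at 37 °C. Red-to-green fluorescence shift measured by flow cytometry, 488 nm excitation. n = 3, mean ± SEM.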

Series [3] deals with RAW264.7. Put plainly: Protection against LPS-induced cell death in mouse RAW264.7 cells assessed as increase in cell viability at 5 uM measured after 48 hrs by MTS assay relative to control. The class given is functional. In short, it runs like this:
(§1)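 RAW 264.7 cells seeded at 5000 per well. Given 100 μg/mL LPS together with compound (0.2, 1, 5 μM) for 48 h. Viability measured by MTS: reagent for 2 h at 37 °C, absorbance at 490 nm. Compared with LPS-only control. n = 3–13, mean ± SEM.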

The nature of series [4]: Stability in pH 7.4 2-betamercaptoethanol at 25 to 50 uM by UV-spectra analysis. It is filed as physicochemical. To be noted: buffer, pH 7.4, 50 µM. In short, it runs like this:
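UV spectrum of compound recorded during incubation with 2-mercaptoethanol at pH 7.4, to follow thiol conjugate addition to the α,β-unsaturated amide.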

Series [5] relates to RAW264.7. Put plainly: Protection against LPS-induced cell death in mouse RAW264.7 cells assessed as increase in cell viability measured after 48 hrs by MTS assay. The class given is functional, cell-based. In short, it runs like this:
as §1
Background: Formazan colour is commonly taken as a measure of viable cells.

Series [6] has as its target T2, Polyunsaturated fatty acid lipoxygenase ALOX15 (Mus musculus) (UniProt P39654).
T2 sequence (whole entry): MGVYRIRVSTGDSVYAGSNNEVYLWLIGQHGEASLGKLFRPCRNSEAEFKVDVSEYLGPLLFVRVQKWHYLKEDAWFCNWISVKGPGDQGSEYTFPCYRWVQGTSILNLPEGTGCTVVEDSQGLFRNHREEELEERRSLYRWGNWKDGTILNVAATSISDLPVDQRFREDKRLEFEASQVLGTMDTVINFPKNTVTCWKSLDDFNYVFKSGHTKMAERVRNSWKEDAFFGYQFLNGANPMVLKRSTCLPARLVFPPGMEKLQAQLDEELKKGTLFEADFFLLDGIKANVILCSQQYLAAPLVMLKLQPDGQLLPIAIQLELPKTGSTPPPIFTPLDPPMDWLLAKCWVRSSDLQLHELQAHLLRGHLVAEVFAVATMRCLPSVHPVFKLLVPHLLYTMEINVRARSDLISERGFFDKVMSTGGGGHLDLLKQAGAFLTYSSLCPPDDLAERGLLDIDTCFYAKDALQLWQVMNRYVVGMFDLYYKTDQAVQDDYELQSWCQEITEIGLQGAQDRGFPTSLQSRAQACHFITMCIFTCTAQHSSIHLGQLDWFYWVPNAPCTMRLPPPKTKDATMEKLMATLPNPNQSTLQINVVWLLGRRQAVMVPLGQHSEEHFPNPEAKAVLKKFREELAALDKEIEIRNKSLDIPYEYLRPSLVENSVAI
Put plainly: Inhibition of 15-LOX1 in LPS/IFNgamma-stimulated mouse RAW264.7 cells assessed as reduction in nitric oxide production preincubated for 20 hrs followed by LPS/IFNgamma stimulation and measured after 4 hrs by colorimetric method. The class given is cell-based. In short, it runs like this:
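RAW 264.7 cells stimulated with LPS and IFNγ (10 ng/mL each). Figure legend: compound added at 0.2, 1 and 5 μM for 20 h, then LPS/IFNγ for a further 4 h. Methods describe 2 × 10^6 cells per well and a 24 h incubation at 5 μM. Total nitrate/nitrite measured with a colorimetric kit. Stimulated control set to 100%. n = 3, mean ± SEM.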

The target of series [7] is T2, Polyunsaturated fatty acid lipoxygenase ALOX15 (Mus musculus). Put plainly: Inhibition of 15LOX1 in LPS/IFNgamma-stimulated mouse RAW264.7 cells assessed as down regulation of iNOS gene expression at 5 uM preincubated for 20 hrs followed by LPS/IFNgamma stimulation and measured after 4 hrs by RT-PCR analysis relative to control. The class given is cell-based. In short, it runs like this:
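RAW 264.7 cells pretreated with compound (0.2, 1, 5 μM) for 20 h, then stimulated with LPS/IFNγ (10 ng/mL each) for 4 h in its presence. Total RNA isolated and integrity checked by 28S/18S ratio. RNA reverse-transcribed, and 10 ng cDNA used per real-time PCR. iNOS expression calculated by 2^–ΔΔCt and normalised to the stimulated positive control. n = 3–4, mean ± SEM.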

For series [8] the target is unchanged. Put plainly: Inhibition of 15LOX1 in mouse RAW blue cells assessed as suppression of LPS/IFNgamma-stimulated NFkappaB activation by measuring reduction in SEAP release at 0.2 to 5 uM preincubated for 20 hrs followed by LPS/IFNgamma-stimulation and measured after 4 hrs by quanti blue reagent-based reporter gene assay. The class given is cell-based. In a few lines: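 RAW-Blue cells (RAW 264.7 carrying an NF-κB–SEAP reporter, kept with 200 μg/mL Zeocin) seeded at 10 × 10^4 per well the day before. Pretreated with compound (0.2, 1, 5 μM) for 20 h, then LPS and IFNγ (10 ng/mL each) added for 4 h. Secreted SEAP read with QuantiBlue after 2 h at 37 °C, absorbance 635–655 nm. n = 8–16, mean ± SEM.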

Series [9] has the same target. As to the kind of experiment: Inhibition of N144 probe binding to 15-LOX in mouse RAW264.7 cells measured after 2 mins by HRP-coupled Western blot analysis. The class given is cell-based. In short, it runs like this: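 Lysates of inhibitor-treated and untreated RAW 264.7 cells exposed to covalent alkene probe N144 for 2 min. Probe then biotinylated by oxidative Heck reaction with a biotinylated phenylboronic acid and detected on blots with streptavidin–HRP. Blots also probed for 15-LOX-1 and β-actin. Band intensities normalised to β-actin. n = 3 independent experiments, mean ± SEM.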

On to `CCOC(=O)c1[nH]c2cc(Cl)ccc2c1/C=C/C(=O)NCCc1ccccc1`, for which the half-inhibitory concentration (IC50) in [1] was > 20 µM.

Take `CCCNC(=O)c1c(C(=O)OCC)[nH]c2cc(Cl)ccc12`: the IC50 in series [1] was > 20 µM. Consider `CC(c1cc2ccccc2s1)N(O)C(N)=O` (centres undefined), for which the inhibition result in series [2] was “Active”. In addition, in series [3], the result was Active.

Consider `CCCNC(=O)c1[nH]c2cc(Cl)ccc2c1/C=C/C(=O)NCc1ccccc1OC`, for which, in series [1], the IC50 is > 20 µM. Turning to `CCOC(=O)c1[nH]c2cc(Cl)ccc2c1C(=O)C[C@@H](C)CCCC(C)C`, the outcome in series [3] was Active.

For the compound `CCCNC(=O)c1[nH]c2cc(Cl)ccc2c1C(=O)C[C@@H](C)CCCC(C)C`, the 50% inhibitory concentration (IC50) in series [1] is > 20 µM.

Regarding `CCCNC(=O)c1[nH]c2cc(Cl)ccc2c1C(=O)C[C@H](C)CCCC(C)C`, the IC50 in series [1] was > 20 µM.

Take `O=C(NC1CC1)c1cc2ccc(Cl)cc2[nH]1`: the IC50 in series [1] is > 20 µM. Turning to `c1ccc2c(c1)SCc1c-2[nH]c2ccccc12`, the inhibition result in series [2] is “Active”. In the case of `CCCNC(=O)c1[nH]c2cc(Cl)ccc2c1CN(C)C`, in [1], the half-maximal inhibitory concentration (IC50) was > 20 µM. With `CCOC(=O)c1[nH]c2cc(Cl)ccc2c1/C=C/C(=O)NCc1ccccc1OC`, the Stability entry in [4] is “Stable”. The Activity entry in series [5] was “Dose-dependent effect”; in series [3], 20%. For the same compound, the inhibition entry in series [6] was “Dose-dependent effect”; in series [7], 50%. The inhibition entry in series [8], in [2] and in [9] was “Active” throughout.
